Laboratory results published in ChEMBL document CHEMBL4368893, “2,2-Dimethyl-3,4-dihydro-2H-1,4-benzoxazines as isosteres of 2,2-dimethylchromans acting as inhibitors of insulin release and vascular smooth muscle relaxants” (Medchemcomm, 2019).

What was measured:
Thoracic aorta [1] = test: Myorelaxant activity in rat thoracic aortic rings assessed as relaxation of 30 mM KCl-induced contraction by force-displacement transducer based assay relative to KCl; type: functional, tissue-based
Procedure, shortened: (§1)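 Aortic rings from adult fed Wistar rats. Kept at 37 °C in oxygenated medium (95% O2/5% CO2) and equilibrated 60 min. Contraction raised with 30 or 80 mM KCl and recorded isometrically by force transducer. Drug added cumulatively, up to maximal relaxation or 200 µM. Response expressed as % of KCl contraction; EC50 from concentration–response curves, mean ± SEM (n).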

[2] = Inhibition of glucose-induced insulin release in rat pancreatic islets assessed as residual insulin secretion at 10 uM incubated for 90 mins incubated in presence of 16.7 mM glucose by radioimmunology assay; type: functional
Procedure, shortened: (§2)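 Islets isolated from adult fed Wistar rats by collagenase digestion, used fresh. Groups of 10 islets pre-incubated 30 min at 37 °C in bicarbonate salt medium with 2.8 mM glucose and 0.5% albumin, gassed O2/CO2 95:5. Then 90 min at 37 °C with 16.7 mM glucose plus compound. Insulin by RIA against rat insulin standard. Output is % of control secretion, mean ± SEM (n).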

[3] = Inhibition of glucose-induced insulin release in rat pancreatic islets assessed as residual insulin secretion at 1 uM incubated for 90 mins incubated in presence of 16.7 mM glucose by radioimmunology assay; type: functional; procedure, shortened: as §2
Thoracic aorta [4] = test: Myorelaxant activity in rat thoracic aortic rings assessed as relaxation of 30 mM KCl-induced contraction in presence of 10 uM K-ATP channel blocker glibenclamide by force-displacement transducer based assay relative to KCl; type: functional, tissue-based
Procedure, shortened: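 Wistar rat aortic rings in oxygenated medium at 37 °C, equilibrated 60 min, with 10 µM glibenclamide present throughout. Precontracted with 30 mM KCl; isometric tension recorded by transducer. Cumulative drug addition to maximal relaxation or 200 µM. Tension expressed as % of KCl response; EC50 (50% inhibition of plateau) from concentration–response curves.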

Thoracic aorta [5] = test: Myorelaxant activity in rat thoracic aortic rings assessed as relaxation of 80 mM KCl-induced contraction by force-displacement transducer based assay relative to KCl; type: functional, tissue-based; procedure, shortened: as §1

| SMILES | EC50 (Thoracic aorta [1]) [µM] | Activity [2] [%] | Activity [3] [%] | EC50 (Thoracic aorta [4]) [µM] | EC50 (Thoracic aorta [5]) [µM] |
| --- | --- | --- | --- | --- | --- |
| CC1(C)CN(NC(=S)Nc2cccc(C#N)c2)c2cc(Cl)ccc2O1 | > 30 | 27 | 83.1 | – | – |
| CC1(C)CN(NC(=O)Nc2ccc(Cl)cc2)c2cc(Cl)ccc2O1 | 13.3 | 56.2 | 89.5 | – | – |
| CC1(C)CN(NC(=S)Nc2ccc(Cl)cc2)c2cc(Cl)ccc2O1 | > 30 | 81.4 | – | – | – |
| CC1(C)CN(NC(=O)Nc2cccc(C#N)c2)c2cc(Cl)ccc2O1 | 1.9 to 3.1 | 35.7 | 79.5 | 3.9 | 5 |
| CC1(C)CN(NC(=O)Nc2cccc(Cl)c2)c2cc(Cl)ccc2O1 | 9.9 | 46 | 92.5 | – | – |
| CC1(C)CN(NC(=O)Nc2ccc(C#N)cc2)c2cc(Cl)ccc2O1 | 3.7 | 43.1 | 79 | – | – |
| CC1(C)CN(NC(=S)Nc2ccc(C#N)cc2)c2cc(Cl)ccc2O1 | > 30 | 10.8 | 73.3 | – | – |
| CC1(C)CN(NC(=S)Nc2cccc(Cl)c2)c2cc(Cl)ccc2O1 | > 30 | 71.8 | – | – | – |
